ChEMBL document CHEMBL3877308, “Design, synthesis and in vitro biological evaluation of oligopeptides targeting E. coli type I signal peptidase (LepB)” (Bioorg Med Chem, 2017)
In brackets after ≈: the same amount, converted by molar mass.

What was measured:
[1] = molecular target: T1, Signal peptidase I (Escherichia coli K-12, UniProt P00803); assay: (§1) Inhibition of full length Escherichia coli His6-tagged LepB expressed in Escherichia coli C43(DE3) using dabcyl-VEVGGTATAGAFSRPGLE-(EDANS) as substrate preincubated for 10 mins followed by substrate addition measured for 2 hrs by FRET assay
Summary of the method: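 Enzyme extracted from the membrane fraction with 1% reduced Triton X-100 and purified by metal-chelation chromatography in 0.5% detergent. Enzyme (final ~50 nM) was pre-incubated with compound for 10 min at 22 °C. The linear rise in EDANS donor fluorescence (dabcyl acceptor) was then followed at 22 °C for 2 h. IC50 came from non-linear regression of sigmoidal rate-versus-concentration curves.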

[2] = molecular target: Signal peptidase I (Escherichia coli K-12) (UniProt P00803); assay: as §1, with “C43(DE3) assessed as residual activity at 15.625 uM” for “C43(DE3)”, “assay relative to control” for “assay”
Summary of the method: (§2)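 Enzyme came from the membrane fraction, extracted with 1% reduced Triton X-100 and purified by metal-chelation chromatography in 0.5% detergent. FRET pair was dabcyl acceptor and EDANS donor. EcLepB (final about 50 nM) was pre-incubated with compound 10 min at 22 °C. Reaction was then run with 8 µM substrate, following the linear fluorescence increase at 22 °C for 2 h.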

[3] = molecular target: Signal peptidase I (Escherichia coli K-12) (UniProt P00803); assay: as §1, with “C43(DE3) assessed as residual activity at 31.25 uM” for “C43(DE3)”, “assay relative to control” for “assay”; summary of the method: as §2
[4] = molecular target: Signal peptidase I (Escherichia coli K-12) (UniProt P00803); assay: (§3) Inhibition of full length Escherichia coli His6-tagged LepB expressed in Escherichia coli C43(DE3) at 100 uM using dabcyl-VEVGGTATAGAFSRPGLE-(EDANS) as substrate preincubated for 10 mins followed by substrate addition measured for 2 hrs by FRET assay relative to control; summary of the method: as §2
[5] = molecular target: Signal peptidase I (Escherichia coli K-12) (UniProt P00803); assay: as §3, with “C43(DE3) assessed as residual activity” for “C43(DE3)”, “1000” for “100”; summary of the method: as §2
[6] = molecular target: Signal peptidase I (Escherichia coli K-12) (UniProt P00803); assay: (§4) Inhibition of full length Escherichia coli His6-tagged LepB expressed in Escherichia coli C43(DE3) assessed as residual activity at 500 uM using dabcyl-VEVGGTATAGAFSRPGLE-(EDANS) as substrate preincubated for 10 mins followed by substrate addition measured for 2 hrs by FRET assay relative to control; summary of the method: as §2
[7] = molecular target: Signal peptidase I (Escherichia coli K-12) (UniProt P00803); assay: Inhibition of full length Escherichia coli His6-tagged LepB expressed in Escherichia coli C43(DE3) assessed as residual activity at 250 uM using dabcyl-VEVGGTATAGAFSRPGLE-(EDANS) as substrate preincubated for 10 mins followed by substrate addition measured for 2 hrs by FRET assay relative to control; summary of the method: as §2
[8] = molecular target: Signal peptidase I (Escherichia coli K-12) (UniProt P00803); assay: Inhibition of full length Escherichia coli His6-tagged LepB expressed in Escherichia coli C43(DE3) assessed as residual activity at 125 uM using dabcyl-VEVGGTATAGAFSRPGLE-(EDANS) as substrate preincubated for 10 mins followed by substrate addition measured for 2 hrs by FRET assay relative to control; summary of the method: as §2
[9] = molecular target: Signal peptidase I (Escherichia coli K-12) (UniProt P00803); assay: as §4, with “62.5” for “500”; summary of the method: as §2
[10] = molecular target: Signal peptidase I (Escherichia coli K-12) (UniProt P00803); assay: as §4, with “7.8125” for “500”; summary of the method: as §2
[11] = molecular target: Signal peptidase I (Escherichia coli K-12) (UniProt P00803); assay: as §4, with “3.90625” for “500”; summary of the method: as §2
[12] = molecular target: Signal peptidase I (Escherichia coli K-12) (UniProt P00803); assay: as §4, with “1.953125” for “500”; summary of the method: as §2
[13] = molecular target: Signal peptidase I (Escherichia coli K-12) (UniProt P00803); assay: as §4, with “0.9765625” for “500”; summary of the method: as §2
[14] = molecular target: Signal peptidase I (Escherichia coli K-12) (UniProt P00803); assay: as §4, with “0.4882812” for “500”; summary of the method: as §2
[15] = molecular target: Signal peptidase I (Escherichia coli K-12) (UniProt P00803); assay: as §4, with “0.241406” for “500”; summary of the method: as §2
[16] = molecular target: Signal peptidase I (Escherichia coli K-12) (UniProt P00803); assay: as §4, with “0.1220703” for “500”; summary of the method: as §2
[17] = system: Escherichia coli; assay: Antibacterial activity against wild type Escherichia coli ATCC 25922 after 16 to 20 hrs by broth microdilution assay; assay type: functional
Summary of the method: (§5)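 MIC by broth microdilution in cation-adjusted Mueller-Hinton II medium, following EUCAST and CLSI guidelines; panel of Gram-negative strains plus S. aureus ATCC 29213.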

[18] = system: Escherichia coli; assay: Antibacterial activity against Escherichia coli CH3130 harboring tolC deletion mutant after 16 to 20 hrs by broth microdilution assay; assay type: functional
Summary of the method: (§6)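 Broth microdilution MIC in cation-adjusted Mueller-Hinton II medium, following EUCAST and CLSI guidelines; tested on a panel of Gram-negative strains plus S. aureus ATCC 29213 (wild-type).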

[19] = system: Escherichia coli; assay: Antibacterial activity against Escherichia coli D22 harboring lpxC mutant after 16 to 20 hrs by broth microdilution assay; assay type: functional; summary of the method: as §6
[20] = system: Pseudomonas aeruginosa; assay: Antibacterial activity against wild type Pseudomonas aeruginosa PAO1 after 16 to 20 hrs by broth microdilution assay; assay type: functional; summary of the method: as §5
[21] = system: Pseudomonas aeruginosa; assay: Antibacterial activity against wild type Pseudomonas aeruginosa PAO750 harboring efflux defective mutant after 16 to 20 hrs by broth microdilution assay; assay type: functional; summary of the method: as §6
[22] = system: Klebsiella pneumoniae; assay: Antibacterial activity against wild type Klebsiella pneumoniae […] after 16 to 20 hrs by broth microdilution assay; assay type: functional; summary of the method: as §5
[23] = system: Staphylococcus aureus; assay: Antibacterial activity against wild type Staphylococcus aureus ATCC 29213 after 16 to 20 hrs by broth microdilution assay; assay type: functional; summary of the method: as §5
[24] = system: Acinetobacter baumannii; assay: Antibacterial activity against wild type Acinetobacter baumannii ATCC 19606 after 16 to 20 hrs by broth microdilution assay; assay type: functional; summary of the method: as §5
[25] = molecular target: T1, Signal peptidase I; assay: Inhibition of full length Escherichia coli His6-tagged LepB expressed in Escherichia coli C43(DE3) using dabcyl-VEVGGTATAGAFSRPGLE-(EDANS) as substrate preincubated for 10 mins followed by substrate addition measured after […] by FRET assay

Chain of Signal peptidase I (Escherichia coli K-12) (P00803 whole entry): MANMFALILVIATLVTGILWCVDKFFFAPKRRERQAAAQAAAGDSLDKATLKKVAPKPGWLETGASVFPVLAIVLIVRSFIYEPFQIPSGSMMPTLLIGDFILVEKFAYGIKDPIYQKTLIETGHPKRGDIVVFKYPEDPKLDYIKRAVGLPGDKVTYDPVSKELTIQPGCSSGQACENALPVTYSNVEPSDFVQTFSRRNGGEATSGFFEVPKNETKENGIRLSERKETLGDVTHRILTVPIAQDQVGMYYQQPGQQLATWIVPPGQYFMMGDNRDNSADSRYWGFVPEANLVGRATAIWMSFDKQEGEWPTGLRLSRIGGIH
T1 sequence (P00803 whole entry): as above

For `CCCCCCCCCC(=O)N1CCC[C@H]1C(=O)N[C@H](C(=O)N[C@@H](C)C(=O)N[C@@H](CC(N)=O)C(=O)N[C@@H](C)C=O)[C@H](C)O`, the IC50 [1] was 1200 nM, the Activity [2] was 13% and the Activity [3] was 6.54%. It also gave an inhibition [4] of 100%, an Activity [5] of -5.5% and an Activity [6] of -4.44%. For the same compound, the Activity [7] was -6.1%, the Activity [8] was -3.34% and the Activity [9] was -0.871%. For the same compound, the Activity [10] was 20.9%, the Activity [11] was 34.7% and the Activity [12] was 43.6%. For the same compound, the Activity [13] was 48.7%, the Activity [14] was 64.5% and the Activity [15] was 72.6%. The Activity [16] was 77.4%, the MIC [17] was greater than 128 µg/mL and the MIC [18] was greater than 128 µg/mL. For the same compound, the MIC [19] was greater than 128 µg/mL, the MIC [20] was greater than 128 µg/mL and the MIC [21] was 128 µg/mL (≈ 210 µM). For the same compound, the MIC [22] was greater than 128 µg/mL, the MIC [23] was greater than 128 µg/mL and the MIC [24] was greater than 128 µg/mL. The IC50 [25] was 6.5 µM.
